ChEMBL document CHEMBL1138240, “Identifying merozoite surface protein 4 and merozoite surface protein 7 Plasmodium falciparum protein family members specifically binding to human erythrocytes suggests a new malarial parasite-redundant survival mechanism” (J Med Chem, 2007)
Activity calls are given as the source filed them. No cut-off for these calls is given here. Peptide text beside a SMILES is read from it.

How the values were obtained:
Plasmodium falciparum [1] = assay: Inhibition of Plasmodium falciparum FCB2 merozoite invasion of human erythrocytes at 100 uM; format: functional; parameters: scale not given: the % may be the effect or the level left
In short: (§1)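 Sorbitol-synchronized P. falciparum FCB-2 was grown to late schizonts and set at 0.5% parasitemia and 5% hematocrit in RPMI 1640 with 10% O+ plasma. Peptides were added at 100 or 200 µM, in triplicate. Plates were incubated 18 h at 37 °C under 5% O2/5% CO2/90% N2. RBC were stained with hydroethidine 15 µg/mL for 30 min, washed, and read by flow cytometry (FL2). Values are mean ± SD of three experiments.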

Plasmodium falciparum [2] = assay: Inhibition of Plasmodium falciparum FCB2 merozoite invasion of human erythrocytes at 200 uM; format: functional; in short: as §1
Erythrocyte [3] = assay: Binding affinity to 52 kDa erythrocyte membrane protein in trypsin treated human erythrocytes at 1 mg/mL after 1 hr relative to control; format: cell-based
In short: (§2)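 Human RBC (1.5 × 10^7 cell/µL in HBS pH 7.2, 1 mL) were treated for 1 h at 37 °C with shaking. […] used neuraminidase at 150 µU/mL. […] used trypsin and chymotrypsin at 1 mg/mL final. Cells were spun and washed thrice with HBS, then tested in the 125I-peptide binding assay. Specific binding is given as % of untreated-RBC control.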

Erythrocyte [4] = assay: Binding affinity to 52 kDa erythrocyte membrane protein in chymotrypsin treated human erythrocytes at 1 mg/mL after 1 hr relative to control; format: cell-based; in short: as §2
Erythrocyte [5] = assay: Displacement of [125I]MSP-4 20494 peptide from 52 kDa erythrocyte membrane protein in human erythrocytes at 30 uM; format: cell-based
In short: (§3)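 Competition used 125I-labeled MSP-4 peptide 20494 at 300 nM with 1 × 10^7 human RBC. Unlabeled competitor peptides were present at 3–30 µM. Incubation was 90 min at room temperature. Cells were washed three times with HBS and cell-bound radioactivity was counted on a gamma counter.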

Erythrocyte [6] = assay: Binding affinity to 52 kDa erythrocyte membrane protein in neuraminidase treated human erythrocytes at 1 mg/mL after 1 hr relative to control; format: cell-based
[7] = Binding affinity to 52 kDa erythrocyte membrane protein in human erythrocytes; format: cell-based
In short: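 Saturation binding used RBC at 1.5 × 10^7 cell/µL with 125I-peptide at 0–1800 nM, with or without 200-fold excess unlabeled peptide, for 90 min. Free label was sampled from the supernatant. Cells were washed twice with HBS and bound counts were measured by gamma counting, in triplicate. Affinity constant and sites per cell came from saturation curves; Hill coefficient came from a Hill plot.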

Plasmodium falciparum [8] = assay: Inhibition of Plasmodium falciparum FCB2 merozoite invasion of human erythrocytes at 0.5 mg/mL; format: functional
In short: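 Sorbitol-synchronized FCB-2 cultures grown to late schizont stage at 0.5% parasitemia and 5% hematocrit in RPMI 1640 with 10% O-positive plasma. Agent added in triplicate, then incubated 18 h at 37 °C under 5% O2/5% CO2/90% N2. Erythrocytes stained with 15 µg/mL hydroethidine for 30 min at 37 °C. Invasion read by flow cytometry (FL2).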

Plasmodium falciparum [9] = assay: Inhibition of Plasmodium falciparum FCB2 merozoite invasion of human erythrocytes at […]; format: functional
Erythrocyte [10] = assay: Displacement of [125I]MSP-4 20494 peptide from 52 kDa erythrocyte membrane protein in human erythrocytes; format: cell-based; in short: as §3

Compound	Activity (Plasmodium falciparum [1]) [%]	inhibition at 200 µM (Plasmodium falciparum [2]) [%]	Activity (Erythrocyte [3]) [%]	Activity (Erythrocyte [4]) [%]	Activity (Erythrocyte [5]) [%]	Activity (Erythrocyte [6]) [%]	Kd [7] [nM]	inhibition at 500 µg/mL (Plasmodium falciparum [8]) [%]	inhibition (Plasmodium falciparum [9]) [%]	Activity (Erythrocyte [10])
CC(C)C[C@H](NC(=O)[C@H](CCCCN)NC(=O)[C@H](Cc1ccc(O)cc1)NC(=O)CNC(=O)[C@H](CCC(=O)O)NC(=O)[C@H](CCCCN)NC(=O)[C@H](CS)NC(=O)[C@H](CCCCN)NC(=O)[C@H](CS)NC(=O)[C@H](CCCCN)NC(=O)[C@@H](NC(=O)[C@H](CCCNC(=N)N)NC(=O)[C@H](CCCNC(=N)N)NC(=O)[C@H](CC(N)=O)NC(=O)CNC(=O)[C@@H](NC(=O)[C@H](Cc1ccc(O)cc1)NC(=O)[C@@H](N)CCC(=O)O)C(C)C)C(C)C)C(=O)N[C@@H](CCC(=O)O)C(=O)NCC(=O)O (H-EYVGNRRVKCKCKEGYKLEG-OH)	16	20	57	133	50	73	470			
H-KQNSHLSEKKIKPEEEYKKF-OH	22	83	88	73		57				
H-KPEEEYKKFLEYSFNLLNTM-OH	9	49	10	0		100	450			
H-NLGLFGKNVLSKVKAQSETDY-OH	9	59	0	160		105	600			
CCN(CC)CCCC(C)Nc1ccnc2cc(Cl)ccc12 (centres undefined) [CHLOROQUINE]								100		
O=C(O)CN(CCOCCOCCN(CC(=O)O)CC(=O)O)CC(=O)O [EGTAZIC ACID]									83	
H-MRILGEEKPNVDGVSTSNTPY-OH	9	11								
CC(C)C[C@H](NC(=O)[C@H](CCCCN)NC(=O)[C@H](CC(=O)O)NC(=O)[C@H](CC(=O)O)NC(=O)CNC(=O)[C@H](CS)NC(=O)CN)C(=O)N[C@@H](CS)C(=O)N[C@@H](CCC(=O)O)C(=O)N[C@@H](Cc1ccc(O)cc1)C(=O)N[C@H](C(=O)NCC(=O)N[C@@H](CC(N)=O)C(=O)N[C@@H](CCCNC(=N)N)C(=O)N[C@@H](CCCNC(=N)N)C(=O)N[C@H](C(=O)N[C@@H](CCCCN)C(=O)N[C@@H](CS)C(=O)N[C@@H](CCCCN)C(=O)N[C@@H](CS)C(=O)N[C@@H](CCCCN)C(=O)O)C(C)C)C(C)C (H-GCGDDKLCEYVGNRRVKCKCK-OH)	3	18								
H-KDKEYHEQFKNYIYGVYSYA-OH	7	24	0	34		73				
H-MWIVKFLIVVHFFIICTINFY-OH										inactive
H-IKNKKLEKLKNIVSGDFVGNY-OH	22	68	174	223		105	550			
H-KNVHVLINGNSIIDEIEKNEY-OH	10	29								
